According to ChEMBL document CHEMBL1151781, “Selectivity of inhibitors of endocannabinoid biosynthesis evaluated by activity-based protein profiling” (Bioorg Med Chem Lett, 2008):
Calls of active or inactive are those of the source. The calls are words filed in the database; no cut-off is given here.

What was measured:
[1] = molecular target: T1, Neutral cholesterol ester hydrolase 1 (Mus musculus) (UniProt Q8BLF1); assay: Inhibition of KIAA1363 in mouse brain at 0.01 to 100 uM treated for 30 mins by SDS-PAGE using rhodamine-tagged FP probe; assay type: tissue-based
T1 sequence (whole entry): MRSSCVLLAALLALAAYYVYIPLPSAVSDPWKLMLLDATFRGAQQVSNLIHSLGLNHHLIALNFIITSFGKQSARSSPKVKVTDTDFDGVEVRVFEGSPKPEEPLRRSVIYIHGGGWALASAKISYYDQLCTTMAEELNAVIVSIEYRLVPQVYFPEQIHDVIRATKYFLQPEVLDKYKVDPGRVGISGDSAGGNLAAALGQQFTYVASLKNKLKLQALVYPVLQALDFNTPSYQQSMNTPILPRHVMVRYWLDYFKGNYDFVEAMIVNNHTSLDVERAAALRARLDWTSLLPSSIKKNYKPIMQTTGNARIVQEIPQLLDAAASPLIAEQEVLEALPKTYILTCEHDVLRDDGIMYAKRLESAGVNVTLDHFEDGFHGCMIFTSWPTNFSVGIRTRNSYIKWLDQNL
Method in brief: (§1)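 Mouse brain membrane proteome preincubated with inhibitor across 0.01-100 μM for 30 min. A rhodamine-tagged fluorophosphonate probe (FP-Rh) was then added for 60 min. Samples were resolved by SDS-PAGE, and probe labeling of each hydrolase band was read by in-gel fluorescence scanning.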

[2] = molecular target: T2, Lysophosphatidylserine lipase ABHD12 (Mus musculus) (UniProt Q99LR1); assay: Inhibition of ABHD12 in mouse brain at 0.01 to 100 uM treated for 30 mins by SDS-PAGE using rhodamine-tagged FP probe; assay type: tissue-based; method in brief: as §1
T2 sequence (whole entry): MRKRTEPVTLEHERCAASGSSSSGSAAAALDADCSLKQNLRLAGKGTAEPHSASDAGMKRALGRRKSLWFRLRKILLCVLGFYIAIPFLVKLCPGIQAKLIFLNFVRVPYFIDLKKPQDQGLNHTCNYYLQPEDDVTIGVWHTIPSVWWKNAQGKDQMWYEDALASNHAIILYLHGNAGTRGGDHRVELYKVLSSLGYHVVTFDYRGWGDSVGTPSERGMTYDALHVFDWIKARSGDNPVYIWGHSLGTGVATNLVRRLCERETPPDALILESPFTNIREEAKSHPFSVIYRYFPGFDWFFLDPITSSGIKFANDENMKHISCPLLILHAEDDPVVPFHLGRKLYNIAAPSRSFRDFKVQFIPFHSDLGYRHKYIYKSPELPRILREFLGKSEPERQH

[3] = molecular target: T3, Phosphatidylserine lipase ABHD16A (Mus musculus) (UniProt Q9Z1Q2); assay: Inhibition of BAT5 in mouse brain at 0.01 to 100 uM treated for 30 mins by SDS-PAGE using rhodamine-tagged FP probe; assay type: tissue-based; method in brief: as §1
T3 sequence (whole entry): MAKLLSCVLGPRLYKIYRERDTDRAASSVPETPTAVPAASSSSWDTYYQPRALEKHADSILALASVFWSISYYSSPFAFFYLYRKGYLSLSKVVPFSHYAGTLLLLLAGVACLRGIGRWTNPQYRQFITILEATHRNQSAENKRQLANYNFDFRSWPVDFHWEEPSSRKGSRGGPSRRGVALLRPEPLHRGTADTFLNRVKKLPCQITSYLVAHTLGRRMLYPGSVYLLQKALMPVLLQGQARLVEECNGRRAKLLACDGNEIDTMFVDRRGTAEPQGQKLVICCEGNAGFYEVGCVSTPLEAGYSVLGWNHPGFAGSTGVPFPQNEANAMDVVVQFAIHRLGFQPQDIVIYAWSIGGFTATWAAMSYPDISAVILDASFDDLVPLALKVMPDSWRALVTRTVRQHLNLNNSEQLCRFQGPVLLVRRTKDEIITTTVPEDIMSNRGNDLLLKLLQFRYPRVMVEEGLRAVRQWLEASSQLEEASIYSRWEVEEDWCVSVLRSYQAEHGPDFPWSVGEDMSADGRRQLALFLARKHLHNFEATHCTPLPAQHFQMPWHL

[4] = molecular target: T4, Diacylglycerol lipase-beta (Mus musculus) (UniProt Q91WC9); assay: Inhibition of DAGLbeta in mouse brain assessed as >15 average spectral count at 50 uM treated for 30 mins by ABPP-MudPIT assay; assay type: tissue-based
T4 sequence (whole entry): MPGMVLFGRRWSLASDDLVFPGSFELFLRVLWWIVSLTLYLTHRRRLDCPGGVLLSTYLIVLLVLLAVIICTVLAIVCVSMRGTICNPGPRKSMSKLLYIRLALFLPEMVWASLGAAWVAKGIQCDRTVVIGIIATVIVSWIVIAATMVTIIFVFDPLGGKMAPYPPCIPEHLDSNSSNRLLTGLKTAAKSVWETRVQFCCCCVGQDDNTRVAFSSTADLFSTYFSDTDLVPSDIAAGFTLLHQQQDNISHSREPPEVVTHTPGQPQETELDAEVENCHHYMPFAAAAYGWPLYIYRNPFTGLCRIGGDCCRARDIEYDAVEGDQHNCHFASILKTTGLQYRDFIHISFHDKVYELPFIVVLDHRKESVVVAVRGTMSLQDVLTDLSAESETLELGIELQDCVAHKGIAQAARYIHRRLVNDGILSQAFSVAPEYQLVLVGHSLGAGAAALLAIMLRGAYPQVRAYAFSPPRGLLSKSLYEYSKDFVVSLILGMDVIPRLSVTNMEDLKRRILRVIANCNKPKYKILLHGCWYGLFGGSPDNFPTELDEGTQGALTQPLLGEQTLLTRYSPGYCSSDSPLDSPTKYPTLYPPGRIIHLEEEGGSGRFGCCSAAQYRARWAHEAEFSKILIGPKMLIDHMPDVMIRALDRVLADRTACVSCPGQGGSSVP

[5] = molecular target: Phosphatidylserine lipase ABHD16A (Homo sapiens, UniProt O95870); assay: Inhibition of recombinant BAT5 transfected in HEK293T cells by SDS-PAGE using rhodamine-tagged FP probe; assay type: cell-based, HEK-293T
Method in brief: (§2)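 HEK293T cells were transfected with cDNA for the target hydrolase. The transfected proteome was treated with inhibitor across 0.01-100 μM, then labeled with rhodamine-tagged fluorophosphonate probe (FP-Rh). Loss of probe labeling was read to give IC50. Values are means ± standard errors of three independent experiments.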

[6] = molecular target: Lysophosphatidylserine lipase ABHD12 (Homo sapiens, UniProt Q8N2K0); assay: Inhibition of recombinant ABHD12 transfected in HEK293T cells by SDS-PAGE using rhodamine-tagged FP probe; assay type: cell-based, HEK-293T; method in brief: as §2
[7] = molecular target: Platelet-activating factor acetylhydrolase (Homo sapiens, UniProt Q13093); assay: Inhibition of recombinant PLA2g7 transfected in HEK293T cells by SDS-PAGE using rhodamine-tagged FP probe; assay type: cell-based, HEK-293T; method in brief: as §2
[8] = molecular target: Diacylglycerol lipase-beta (Homo sapiens) (UniProt Q8NCG7); assay: Inhibition of recombinant DAGLbeta overexpressed in african green monkey COS7 cells assessed as accumulation of 2-arachidonoylglycerol […]; assay type: cell-based; conditions: COS-7
[9] = molecular target: Diacylglycerol lipase-alpha (Homo sapiens) (UniProt Q9Y4D2); assay: Inhibition of recombinant DAGLalpha overexpressed in african green monkey COS7 cells assessed as accumulation of 2-arachidonoylglycerol […]; assay type: cell-based; conditions: COS-7
[10] = molecular target: Fatty-acid amide hydrolase 1 (Homo sapiens, UniProt O00519); assay: Inhibition of recombinant FAAH transfected in HEK293T cells by SDS-PAGE using rhodamine-tagged FP probe; assay type: cell-based, HEK-293T; method in brief: as §2
Sequence of Fatty-acid amide hydrolase 1 (O00519 whole entry): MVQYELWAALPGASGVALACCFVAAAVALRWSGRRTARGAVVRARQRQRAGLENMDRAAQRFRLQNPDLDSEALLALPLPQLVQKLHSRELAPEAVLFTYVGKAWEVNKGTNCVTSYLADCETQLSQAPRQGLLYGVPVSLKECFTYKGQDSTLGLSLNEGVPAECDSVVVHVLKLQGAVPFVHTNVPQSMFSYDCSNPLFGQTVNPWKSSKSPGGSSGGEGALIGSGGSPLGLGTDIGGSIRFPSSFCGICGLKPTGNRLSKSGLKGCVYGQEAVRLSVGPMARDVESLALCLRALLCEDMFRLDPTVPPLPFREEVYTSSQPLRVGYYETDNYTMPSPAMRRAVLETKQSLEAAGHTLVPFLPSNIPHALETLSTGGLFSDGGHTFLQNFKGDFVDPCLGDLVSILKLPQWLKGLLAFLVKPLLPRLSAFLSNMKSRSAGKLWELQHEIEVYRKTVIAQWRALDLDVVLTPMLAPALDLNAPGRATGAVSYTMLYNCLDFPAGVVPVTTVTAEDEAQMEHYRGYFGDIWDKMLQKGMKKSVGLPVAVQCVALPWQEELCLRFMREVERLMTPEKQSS

Sequence of Lysophosphatidylserine lipase ABHD12 (Q8N2K0 whole entry): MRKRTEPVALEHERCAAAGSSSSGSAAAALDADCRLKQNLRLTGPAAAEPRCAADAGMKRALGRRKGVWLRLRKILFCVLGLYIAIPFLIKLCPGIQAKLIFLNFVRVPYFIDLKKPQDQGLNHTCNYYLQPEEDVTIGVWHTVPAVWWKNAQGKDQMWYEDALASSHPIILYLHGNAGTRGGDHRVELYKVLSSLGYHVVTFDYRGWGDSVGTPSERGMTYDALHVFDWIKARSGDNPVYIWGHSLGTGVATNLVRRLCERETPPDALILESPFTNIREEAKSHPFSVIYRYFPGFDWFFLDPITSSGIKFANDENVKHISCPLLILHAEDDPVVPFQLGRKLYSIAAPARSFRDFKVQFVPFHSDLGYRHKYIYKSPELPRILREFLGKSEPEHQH
Sequence of Diacylglycerol lipase-beta (Homo sapiens) (Q8NCG7 whole entry): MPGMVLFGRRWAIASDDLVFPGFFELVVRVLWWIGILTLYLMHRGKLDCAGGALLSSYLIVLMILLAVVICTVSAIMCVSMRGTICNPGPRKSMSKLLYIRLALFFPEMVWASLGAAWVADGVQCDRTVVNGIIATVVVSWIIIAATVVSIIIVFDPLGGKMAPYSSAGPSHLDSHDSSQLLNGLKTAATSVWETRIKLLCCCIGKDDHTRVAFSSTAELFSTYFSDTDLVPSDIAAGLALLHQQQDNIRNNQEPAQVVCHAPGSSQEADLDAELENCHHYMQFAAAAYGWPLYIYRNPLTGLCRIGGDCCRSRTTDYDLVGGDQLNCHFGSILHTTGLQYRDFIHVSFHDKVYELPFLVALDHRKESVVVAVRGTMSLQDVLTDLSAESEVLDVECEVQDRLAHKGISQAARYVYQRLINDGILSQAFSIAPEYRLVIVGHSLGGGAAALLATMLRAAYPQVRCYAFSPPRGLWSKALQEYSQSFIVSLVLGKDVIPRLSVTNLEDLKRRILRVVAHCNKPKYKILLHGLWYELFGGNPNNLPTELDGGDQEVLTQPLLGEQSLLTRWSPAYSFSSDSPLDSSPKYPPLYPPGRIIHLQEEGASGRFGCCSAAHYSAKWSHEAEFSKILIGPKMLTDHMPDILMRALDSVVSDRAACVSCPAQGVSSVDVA
Sequence of Diacylglycerol lipase-alpha (Homo sapiens) (Q9Y4D2 whole entry): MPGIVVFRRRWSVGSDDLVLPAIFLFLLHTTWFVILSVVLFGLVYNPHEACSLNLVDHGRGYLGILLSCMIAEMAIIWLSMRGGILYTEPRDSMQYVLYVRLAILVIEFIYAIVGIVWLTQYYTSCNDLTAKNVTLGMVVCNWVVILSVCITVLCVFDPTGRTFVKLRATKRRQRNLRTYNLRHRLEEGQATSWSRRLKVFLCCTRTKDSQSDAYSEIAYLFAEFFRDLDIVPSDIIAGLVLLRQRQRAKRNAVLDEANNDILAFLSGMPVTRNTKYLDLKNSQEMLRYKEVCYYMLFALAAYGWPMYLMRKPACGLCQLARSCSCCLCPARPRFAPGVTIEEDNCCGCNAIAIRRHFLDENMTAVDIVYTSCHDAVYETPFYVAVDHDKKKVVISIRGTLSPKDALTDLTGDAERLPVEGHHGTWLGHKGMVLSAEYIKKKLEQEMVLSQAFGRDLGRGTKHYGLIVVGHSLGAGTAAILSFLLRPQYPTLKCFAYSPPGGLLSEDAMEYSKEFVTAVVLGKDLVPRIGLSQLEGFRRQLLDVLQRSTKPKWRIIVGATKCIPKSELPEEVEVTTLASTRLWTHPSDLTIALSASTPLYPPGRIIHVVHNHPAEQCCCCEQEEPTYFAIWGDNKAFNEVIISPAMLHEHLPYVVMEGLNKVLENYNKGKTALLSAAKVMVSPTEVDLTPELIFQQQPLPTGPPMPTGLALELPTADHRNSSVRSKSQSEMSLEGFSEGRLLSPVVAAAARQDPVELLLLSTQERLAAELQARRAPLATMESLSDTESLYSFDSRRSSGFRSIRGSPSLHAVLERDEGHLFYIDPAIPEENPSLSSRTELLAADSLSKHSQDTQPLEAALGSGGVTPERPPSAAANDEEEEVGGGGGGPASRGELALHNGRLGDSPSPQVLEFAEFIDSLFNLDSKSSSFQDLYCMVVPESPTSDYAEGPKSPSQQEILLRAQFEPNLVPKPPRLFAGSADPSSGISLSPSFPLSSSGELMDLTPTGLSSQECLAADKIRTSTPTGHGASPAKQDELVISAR
Sequence of Phosphatidylserine lipase ABHD16A (O95870 whole entry): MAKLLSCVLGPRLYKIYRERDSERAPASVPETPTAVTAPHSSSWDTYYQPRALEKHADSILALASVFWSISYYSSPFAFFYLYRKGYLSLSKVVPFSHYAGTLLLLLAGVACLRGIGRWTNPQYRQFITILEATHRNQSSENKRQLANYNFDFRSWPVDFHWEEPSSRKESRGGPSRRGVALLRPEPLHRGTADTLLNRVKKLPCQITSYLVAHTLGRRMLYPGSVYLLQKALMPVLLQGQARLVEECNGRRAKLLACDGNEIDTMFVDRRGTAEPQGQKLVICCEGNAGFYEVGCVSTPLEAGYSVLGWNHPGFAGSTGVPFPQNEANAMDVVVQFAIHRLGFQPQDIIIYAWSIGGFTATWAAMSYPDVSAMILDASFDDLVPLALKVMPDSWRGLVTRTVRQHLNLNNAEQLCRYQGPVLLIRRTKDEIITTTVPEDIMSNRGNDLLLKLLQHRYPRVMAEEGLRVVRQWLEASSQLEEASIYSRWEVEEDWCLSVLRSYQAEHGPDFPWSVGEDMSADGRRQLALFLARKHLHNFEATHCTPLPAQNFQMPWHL
Sequence of Platelet-activating factor acetylhydrolase (Q13093 whole entry): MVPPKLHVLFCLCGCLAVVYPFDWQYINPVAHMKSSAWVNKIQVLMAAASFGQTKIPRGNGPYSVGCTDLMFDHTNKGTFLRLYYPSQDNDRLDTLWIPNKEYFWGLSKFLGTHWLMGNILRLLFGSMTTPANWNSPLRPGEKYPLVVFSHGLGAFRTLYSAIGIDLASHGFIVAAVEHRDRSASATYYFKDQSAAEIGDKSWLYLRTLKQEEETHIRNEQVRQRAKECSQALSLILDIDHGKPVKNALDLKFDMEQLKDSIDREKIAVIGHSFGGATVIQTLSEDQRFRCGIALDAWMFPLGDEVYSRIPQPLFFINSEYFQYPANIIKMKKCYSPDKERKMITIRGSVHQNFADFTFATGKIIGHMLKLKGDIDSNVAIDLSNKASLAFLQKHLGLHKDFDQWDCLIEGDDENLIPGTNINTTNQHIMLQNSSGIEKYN

O=C(NCCCCCCNC(=O)ON=C1CCCCC1)ON=C1CCCCC1
Activity [1]: Active
Activity [2]: Active
Activity [3]: Active
Activity [4]: inactive
IC50 [5]: 23 µM
IC50 [6]: > 100 µM
IC50 [7]: 11 µM
Activity [8]: Active
Activity [9]: Active
IC50 [10]: 70 µM

CCCCCCCCCCC[C@@H](C[C@@H]1OC(=O)[C@H]1CCCCCC)OC(=O)[C@H](CC(C)C)NC=O [ORLISTAT]
Activity [1]: Active
Activity [2]: Active
Activity [3]: Active
Activity [4]: inactive
IC50 [5]: 0.03 µM
IC50 [6]: 0.08 µM
IC50 [7]: 0.05 µM
Activity [8]: Active
Activity [9]: Active
IC50 [10]: > 100 µM
